IDH1 mut inh: blocks human IDH1 R132H reductase activity. O75874. hit rate 0.18% among 70,000. inhibition, % at 10 µM. diaphorase/resazurin fluorescence, 60 min; in the data active = inhibition above about 34%; inconclusive = no clear call, values can overlap the other calls; inactive = below about 11%;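 also: 0% = DMSO and 100% = no enzyme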
Target sequence (O75874 whole entry R132H): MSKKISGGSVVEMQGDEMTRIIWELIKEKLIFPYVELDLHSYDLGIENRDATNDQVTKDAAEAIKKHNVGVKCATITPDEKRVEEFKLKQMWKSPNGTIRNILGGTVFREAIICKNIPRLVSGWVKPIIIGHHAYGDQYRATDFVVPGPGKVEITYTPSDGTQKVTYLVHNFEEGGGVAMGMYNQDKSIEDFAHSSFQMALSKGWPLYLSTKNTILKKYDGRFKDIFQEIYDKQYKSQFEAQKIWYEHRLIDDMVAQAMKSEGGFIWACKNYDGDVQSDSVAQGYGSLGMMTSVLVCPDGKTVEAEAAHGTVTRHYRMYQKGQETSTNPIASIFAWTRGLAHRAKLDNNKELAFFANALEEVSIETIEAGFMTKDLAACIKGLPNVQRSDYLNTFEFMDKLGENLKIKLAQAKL
KDM4C inh: KDM4C (human) demethylase inhibition; hit rate 0.15% among 96,000; AID 720574; Q9H3R0; GST-KDM4C 2-372, H3K9me3 peptide, LANCE TR-FRET; inhibition, % at 12.5 µM;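 active = mean replicate inhibition above about 25%, with at least 55% of replicates also reaching it, limit read from the data, passing the limit was not always enough; inconclusive = only one of those two conditions met; inactive = neither condition met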
Target sequence (Q9H3R0 2-372 limits assumed): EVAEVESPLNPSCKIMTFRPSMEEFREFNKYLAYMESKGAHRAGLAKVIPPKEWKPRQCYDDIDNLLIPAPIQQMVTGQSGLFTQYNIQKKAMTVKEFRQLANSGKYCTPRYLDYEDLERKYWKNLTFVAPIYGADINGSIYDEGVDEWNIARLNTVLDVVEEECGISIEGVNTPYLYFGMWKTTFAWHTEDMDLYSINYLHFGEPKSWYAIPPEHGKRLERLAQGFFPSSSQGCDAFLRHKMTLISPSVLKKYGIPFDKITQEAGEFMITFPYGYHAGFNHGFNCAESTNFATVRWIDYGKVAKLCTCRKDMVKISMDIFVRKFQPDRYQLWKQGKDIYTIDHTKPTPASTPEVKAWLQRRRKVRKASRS
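System – N-terminal GST-fused human GASC-1 (KDM4C) fragment, residues 2-372 · Input – enzyme final amount 10 nM · Technique – LANCE TR-FRET, Eu antibody, ULight-streptavidin, EDTA, ex 340 nm, em 618/671 nm · Medium – HEPES buffer, pH 7.5, plus ascorbate · Incubation – enzyme reaction 30 min, then detection 60 min, both room temperature · Reagent – H3K9me3 peptide with Fe(II)/2OG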
Pf Dd2 inh: inhibitors of Plasmodium falciparum Dd2 growth | hit rate 2.3% among 94,000 | P. falciparum Dd2 growth, SYBR Green, 72 h; hits give low values | AID 1159554 | activity change, % at 10 µM; in the data active = activity change below about -80%; inconclusive = no clear call, values can overlap the other calls
T cruzi growth-1: blocks T. cruzi growth in NIH3T3 culture; inhibition, % at 8.34 µM; AID 624255; T. cruzi beta-gal in NIH3T3, GalScreen luminescence, 90 h; hit rate 5.9% among 77,000;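 active = mean inhibition above about 93%, with at least 55% of replicates each passing it, limit read from the data, passing the limit was not always enough; inconclusive = only one of those two conditions holds; inactive = neither condition holds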
T cruzi growth-2: inhibitors of T. cruzi proliferation | hit rate 72% among 5,600 | T. cruzi beta-gal in NIH3T3, GalScreen luminescence, 90 h | inhibition, % at 8.35 µM | shares compounds with T cruzi growth-1;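 active = mean replicate inhibition above about 95% and at least 55% of replicates individually reaching it, limit read from the data; inconclusive = only one of the two criteria is met; inactive = neither criterion is met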
T cruzi growth-3: inhibitors of T. cruzi proliferation; hit rate 21% among 5,600; shares compounds with T cruzi growth-1; T. cruzi beta-gal in NIH3T3, GalScreen luminescence, 90 h; inhibition, % at 2.09 µM;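 active = mean inhibition above about 95%, with at least 55% of replicates also reaching it, limit read from the data; inconclusive = meets just one of the two conditions; inactive = meets neither condition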;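 also: plate controls were neutral control median for no effect and positive control median for full effect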
NIH3T3 tox: kills mouse NIH/3T3 fibroblasts; shares compounds with T cruzi growth-1; NIH/3T3 viability, CellTiter-Glo ATP luminescence, 90 h; cytotoxicity (signal decrease), % at 8.35 µM; hit rate 14% among 5,600; AID 651742;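 active = mean signal decrease across replicates above about 35% based on untreated-well scatter, with enough replicates individually passing, limit read from the data; inconclusive = no rule stated though some were filed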;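 also: 0% = median of neutral control wells and 100% = median of positive control wells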
NIH3T3 tox 2: cytotoxicity in mouse NIH/3T3 fibroblasts; AID 651744; hit rate 56% among 5,600; inhibition, % at 24.9 µM; NIH/3T3 viability, CellTiter-Glo ATP luminescence, 90 h; shares compounds with T cruzi growth-1;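 active = mean loss of cell viability signal at or above a set limit, and enough replicates individually reaching it; inconclusive = meets only the mean limit or only the replicate share; inactive = meets neither condition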;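 also: 0% = median of neutral control wells and 100% = median of positive control wells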
* = called active by the depositor; ? = inconclusive; . = not tested or not shown. In the library only some 5.9% were active in any assay of this set; here they are far more common.

SMILES | IDH1 mut inh | KDM4C inh | Pf Dd2 inh | T cruzi growth-1 | T cruzi growth-2 | T cruzi growth-3 | NIH3T3 tox | NIH3T3 tox 2
O=C(Nc1cccc(F)c1)N1C[C@@H]2N[C@H](C1)C2c1ccc(-c2cccnc2)cc1 (stereo not given in full) | . | -0.2 | -51.1 | . | . | . | . | .
Fc1cccc(-c2ccc(C3[C@@H]4CN(Cc5ccccc5F)C[C@H]3N4)cc2)c1 (stereo not given in full) | . | -0.1 | -33.3 | . | . | . | . | .
C[C@H]1CCCCO[C@@H](CN(C)C(=O)c2ccccc2)[C@@H](C)CN([C@@H](C)CO)C(=O)c2cc(NC(=O)Nc3ccc(F)cc3)ccc2O1 | 0.8 | -2.6 | -68.0 | ? | 115.1* | 11.6 | 3.2 | 15.1
CCOC(=O)NC(=O)CSc1nc2ccccc2s1 | -0.4 | . | . | . | . | . | . | .
CS(=O)(=O)N(CC(=O)Nc1cc(C(F)(F)F)ccc1Cl)c1ccc(I)cc1 | 0.0 | . | . | . | . | . | . | .
C[C@H]1CN([C@@H](C)CO)C(=O)c2cccc(NC(=O)c3ccncc3)c2O[C@H]1CN(C)C(=O)Nc1cccc2ccccc12 | 3.0 | 0.5 | -6.4 | 96.1* | ? | 76.3 | -9.8 | 1.4
C[C@H](CO)N1C[C@H](C)[C@H](CN(C)C(=O)c2cccc(F)c2)Oc2cc(C#CC3CCCC3)ccc2S1(=O)=O | . | -1.3 | -65.4 | 122.6* | 103.0* | 78.2 | 4.7 | 103.4*
C[C@H](CO)N1C[C@H](C)[C@H](CN(C)S(=O)(=O)c2ccc(F)cc2)Oc2ncc(C#Cc3ccc(C(F)(F)F)cc3)cc2C1=O | -1.0 | -4.3 | -49.0 | 111.9* | 104.5* | 102.9* | 25.9 | 35.4*
C[C@@H]1CCCCO[C@@H](CN(C)C(=O)c2ccccc2)[C@@H](C)CN([C@H](C)CO)C(=O)c2cc(NC(=O)Nc3ccc(C(F)(F)F)cc3)ccc2O1 | -1.3 | -0.5 | 2.0 | 117.2 | . | . | . | .
C[C@@H]1CN([C@@H](C)CO)S(=O)(=O)c2ccc(C#CCN(C)C)cc2O[C@H]1CN(C)C(=O)c1ccccc1F | -0.2 | 1.2 | -37.3 | 100.8* | 108.7* | 89.3 | 11.1 | 5.7
CCN1CCN(c2c(Cl)cccc2NC(=O)c2ccc(-c3ccccc3[N+](=O)[O-])o2)CC1 | 0.0 | . | . | . | . | . | . | .
CN(C)c1ccc2c(c1)[C@H]1C[C@H](CC(=O)NCCc3ccccc3)O[C@H](CO)[C@H]1O2 | -11.4 | 18.2 | -67.8 | 54.1 | . | . | . | .
CCc1sc(-c2ccc(Cl)cc2)nc1C(=O)OC | 1.5 | . | . | . | . | . | . | .
O=C(Nc1ccccc1)N1CCCCN2[C@H](CO)[C@@H](c3ccc(C#Cc4ccccc4)cc3)[C@@H]2C1 | . | -0.5 | 8.7 | 109.5* | 89.4 | 102.9* | ? | 104.2*
CCCCN(CCCC)c1ccc(/C=N/NC(=O)CCCCCCC(=O)OC)cc1 | -0.3 | . | . | . | . | . | . | .
Cc1nn(CC(=O)Nc2cc(F)ccc2F)c(C)c1[N+](=O)[O-] | 0.2 | . | . | . | . | . | . | .
C[C@H](CO)N1C[C@H](C)[C@H](CN(C)Cc2ccc(Oc3ccccc3)cc2)Oc2ccc(N(C)C)cc2C1=O | 0.7 | -0.8 | -10.5 | 98.1* | ? | 8.3 | -6.2 | 101.4*
CCN(CC(=O)Nc1cccc(C(C)=O)c1)S(=O)(=O)c1ccc(F)cc1 | -0.3 | . | . | . | . | . | . | .
C[C@H](CO)N1C[C@H](C)[C@H](CN(C)Cc2ccc(Oc3ccccc3)cc2)Oc2ccc(NC(=O)Cc3cn(C)c4ccccc34)cc2C1=O | . | -1.0 | -55.7 | ? | 103.8* | 58.9 | 24.5 | 43.3*
C[C@H](CO)N1C[C@H](C)[C@@H](CN(C)C)Oc2cc(C#CC3CCCCC3)ccc2S1(=O)=O | 0.2 | 4.0 | -53.9 | 76.4 | . | . | . | .
CN1c2ccc(-c3ccc(F)cc3)cc2[C@H]2[C@H](CCN2C(=O)Cc2cccnc2)[C@H]1CO | . | 3.1 | 19.6 | ? | 92.3 | 54.7 | -15.9 | 9.8
Cc1ccc(S(=O)(=O)Nc2ccc3c(c2)C(=O)N([C@@H](C)CO)C[C@H](C)[C@@H](CN(C)S(=O)(=O)c2ccc(F)cc2)OCCCC[C@H](C)O3)cc1 | 0.4 | 0.9 | -79.2 | . | . | . | . | .
CCCNC(=O)C[C@@H]1CC[C@H]2[C@@H](COC[C@H](O)CN2C(=O)Nc2ccccc2OC)O1 | . | -0.4 | 1.4 | 48.2 | . | . | . | .
COc1ccc(CN(C)C[C@H]2OCCCC[C@H](C)Oc3ccc(NC(=O)Nc4ccc(OC)cc4)cc3C(=O)N([C@H](C)CO)C[C@H]2C)cc1 | . | 8.4 | -60.5 | 105.9* | 102.8* | 56.9 | 20.8 | 24.8*
C[C@H](CO)N1C[C@H](C)[C@H](CN(C)Cc2cccc(C(F)(F)F)c2)Oc2ncc(C#Cc3ccccc3)cc2C1=O | 1.2 | 0.0 | -42.1 | 98.9* | 101.8* | 85.9 | 8.2 | 30.6*
SMILES | IDH1 mut inh | KDM4C inh | Pf Dd2 inh | T cruzi growth-1 | T cruzi growth-2 | T cruzi growth-3 | NIH3T3 tox | NIH3T3 tox 2
CNC[C@H]1OCc2cnnn2CCCC(=O)N([C@@H](C)CO)C[C@@H]1C | 2.1 | -1.9 | 17.1 | 8.6 | . | . | . | .
C[C@@H]1CN([C@H](C)CO)C(=O)c2cc(NC(=O)Nc3ccc4c(c3)OCO4)ccc2O[C@H]1CN(C)Cc1ccc(Oc2ccccc2)cc1 | . | 0.5 | 14.6 | -77.2 | . | . | . | .
O=S(=O)(c1ccc(F)cc1)N1CCCCN2[C@H](C1)[C@H](c1ccc(-c3ccccc3F)cc1)[C@@H]2CO | . | . | 1.1 | 108.1* | 104.7* | 105.0* | 30.8 | 101.7*
COc1cccc(S(=O)(=O)Nc2ccc3c(c2)[C@H]2C[C@@H](CC(=O)NC4CCCCC4)O[C@H](CO)[C@H]2O3)c1 | ? | . | -17.7 | 14.7 | . | . | . | .
Cc1ccc(S(=O)(=O)N(C)C[C@H]2OCCCC[C@@H](C)Oc3ccc(NS(=O)(=O)c4ccc(Cl)cc4)cc3C(=O)N([C@@H](C)CO)C[C@@H]2C)cc1 | . | 0.1 | -41.2 | 99.4* | 98.2* | 119.2* | -20.4 | -1.7
O=C(C[C@@H]1CC[C@@H]2[C@H](COC[C@@H](O)CN2Cc2ccc(Oc3ccccc3)cc2)O1)Nc1nccs1 | . | 2.4 | -32.0 | 107.9* | 101.9* | 48.8 | 13.2 | 8.4
CCc1ccccc1NC(=O)COc1ccc2c(=O)c(Oc3ccccc3Cl)coc2c1 | -0.4 | . | . | . | . | . | . | .
COc1ccc(CCNC(=O)c2ccc(-c3cccc(C(F)(F)F)c3)o2)cc1OC | 0.4 | . | . | . | . | . | . | .
COc1ccc(C(=O)N2C[C@H]3[C@@H](c4ccccc42)[C@H](CO)N3Cc2ccc3c(c2)OCO3)cc1 | . | 1.1 | -8.7 | ? | 75.1 | 0.7 | -6.7 | 33.0*
CN(C)CC(=O)N1CC[C@@H]2[C@H](CO)Nc3ccc(-c4ccc(C(=O)N(C)C)cc4)cc3[C@@H]21 | . | 0.1 | 7.0 | 60.4 | . | . | . | .
COc1ccc(C#Cc2cnc3c(c2)C(=O)N([C@H](C)CO)C[C@H](C)[C@H](CN(C)C(C)=O)O3)cc1 | 0.1 | -0.2 | -4.8 | 109.7* | 89.5 | -18.2 | 21.1 | 34.4*
Cc1cccc(N(CC(=O)Nc2ccc(Cl)cc2)S(C)(=O)=O)c1C | -0.2 | . | . | . | . | . | . | .
COc1ccc([N+](=O)[O-])cc1NC(=O)CN(c1ccc(Br)c(C)c1)S(C)(=O)=O | 0.4 | . | . | . | . | . | . | .
Cc1ccc(NC(=O)COc2ccc(Br)cc2Cl)c([N+](=O)[O-])c1 | -0.1 | . | . | . | . | . | . | .
CCn1c(SCC(=O)Nc2ccccc2C)nnc1-c1ccco1 | -0.1 | . | . | . | . | . | . | .
C[C@@H]1CCCCO[C@@H](CN(C)C(=O)Nc2ccccc2)[C@H](C)CN([C@@H](C)CO)C(=O)c2cc(NC(=O)Cc3ccccc3)ccc2O1 | 1.0 | -1.1 | -25.9 | -28.5 | . | . | . | .
N#C[C@@H]1N[C@@H](CO)[C@H]1c1ccc(C#Cc2ccc(F)cc2)cc1 | . | -3.4 | 3.2 | ? | 92.5 | 32.3 | -31.2 | 10.8
